Laboratory results from paper PMC11328607 (Journal of Enzyme Inhibition and Medicinal Chemistry, 2024).
Several values for one entry are separate records, joined by “and”; a condition that tells them apart may be missing. Equal entries are not always repeated. Where two headings read alike, the source gives them in different places.

Legend:
[1] = test system: normal human lung fibroblasts (Wi-38); assay: MTT cytotoxicity assay on normal lung fibroblasts; assay type: cell-based; conditions: for IC50: read-out: Wi-38 IC50
human NSCLC A549 cells = assay: MTT cytotoxicity assay on NSCLC cells; assay type: cell-based; conditions: for fold more potent than cisplatin: A549 IC50 relative to cisplatin; for IC50: Mean ± SD, n = 3; for SI (ratio of IC50 for healthy and cancer cells): Wi-38 IC50 / A549 IC50
Method in brief: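 Human A549 and Wi-38 fibroblasts (ATCC) grown in DMEM with 10% FBS at 37 °C, 5% CO2. Wi-38 seeded at 5 x10^3 cells/well and given 24 h to attach; A549 run by the same MTT method. […] MTT 5 mg/ml added for 3 h at 37 °C, formazan dissolved in DMSO, A570 read. IC50 derived; SI = Wi-38 IC50/A549 IC50. Mean ± SD, n = 3.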

MMP-9 = MMP-9 (Homo sapiens, UniProt P14780); assay: In vitro MMP-9 inhibition assay; assay type: biochemical
Sequence of MMP-9 (P14780 94-707): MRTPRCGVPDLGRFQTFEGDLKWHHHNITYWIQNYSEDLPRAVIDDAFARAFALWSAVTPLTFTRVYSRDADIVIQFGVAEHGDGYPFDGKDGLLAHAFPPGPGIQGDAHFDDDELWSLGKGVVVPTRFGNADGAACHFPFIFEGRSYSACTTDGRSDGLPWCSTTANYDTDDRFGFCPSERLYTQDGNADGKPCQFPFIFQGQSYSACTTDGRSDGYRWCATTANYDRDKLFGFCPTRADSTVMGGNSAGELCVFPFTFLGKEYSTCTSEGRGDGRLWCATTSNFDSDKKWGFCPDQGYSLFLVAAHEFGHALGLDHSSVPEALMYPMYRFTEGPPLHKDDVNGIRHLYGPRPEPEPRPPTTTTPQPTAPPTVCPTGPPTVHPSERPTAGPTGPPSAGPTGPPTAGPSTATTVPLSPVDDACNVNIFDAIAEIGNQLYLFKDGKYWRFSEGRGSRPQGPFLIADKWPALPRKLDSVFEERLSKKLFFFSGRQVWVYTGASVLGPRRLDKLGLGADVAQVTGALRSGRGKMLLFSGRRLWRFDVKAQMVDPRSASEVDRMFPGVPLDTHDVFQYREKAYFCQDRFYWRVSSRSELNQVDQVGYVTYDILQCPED
Method in brief: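 Commercial MMP-9 inhibitor assay kit, run per the manufacturer's instructions. Test compounds were assayed at 0.5 µM alongside the broad-spectrum hydroxamate MMP inhibitor NNGH as reference. For selectivity, MMP-2 inhibition was measured with a colorimetric MMP-2 inhibitor screening kit at the same 0.5 µM, also per the manufacturer's instructions.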

[2] = target: CaV3.2 (T-type) calcium channels (Homo sapiens, UniProt O95180); assay: Whole cell patch-clamp T-type calcium channel block; assay type: cell-based; conditions: HEK-tsA201, read-out: Block of CaV3.2 (T-type) currents, percentage of inhibition, 10 μM; HEK tsA-201 cells; n = 3
Sequence of CaV3.2 (T-type) calcium channels (O95180 whole entry): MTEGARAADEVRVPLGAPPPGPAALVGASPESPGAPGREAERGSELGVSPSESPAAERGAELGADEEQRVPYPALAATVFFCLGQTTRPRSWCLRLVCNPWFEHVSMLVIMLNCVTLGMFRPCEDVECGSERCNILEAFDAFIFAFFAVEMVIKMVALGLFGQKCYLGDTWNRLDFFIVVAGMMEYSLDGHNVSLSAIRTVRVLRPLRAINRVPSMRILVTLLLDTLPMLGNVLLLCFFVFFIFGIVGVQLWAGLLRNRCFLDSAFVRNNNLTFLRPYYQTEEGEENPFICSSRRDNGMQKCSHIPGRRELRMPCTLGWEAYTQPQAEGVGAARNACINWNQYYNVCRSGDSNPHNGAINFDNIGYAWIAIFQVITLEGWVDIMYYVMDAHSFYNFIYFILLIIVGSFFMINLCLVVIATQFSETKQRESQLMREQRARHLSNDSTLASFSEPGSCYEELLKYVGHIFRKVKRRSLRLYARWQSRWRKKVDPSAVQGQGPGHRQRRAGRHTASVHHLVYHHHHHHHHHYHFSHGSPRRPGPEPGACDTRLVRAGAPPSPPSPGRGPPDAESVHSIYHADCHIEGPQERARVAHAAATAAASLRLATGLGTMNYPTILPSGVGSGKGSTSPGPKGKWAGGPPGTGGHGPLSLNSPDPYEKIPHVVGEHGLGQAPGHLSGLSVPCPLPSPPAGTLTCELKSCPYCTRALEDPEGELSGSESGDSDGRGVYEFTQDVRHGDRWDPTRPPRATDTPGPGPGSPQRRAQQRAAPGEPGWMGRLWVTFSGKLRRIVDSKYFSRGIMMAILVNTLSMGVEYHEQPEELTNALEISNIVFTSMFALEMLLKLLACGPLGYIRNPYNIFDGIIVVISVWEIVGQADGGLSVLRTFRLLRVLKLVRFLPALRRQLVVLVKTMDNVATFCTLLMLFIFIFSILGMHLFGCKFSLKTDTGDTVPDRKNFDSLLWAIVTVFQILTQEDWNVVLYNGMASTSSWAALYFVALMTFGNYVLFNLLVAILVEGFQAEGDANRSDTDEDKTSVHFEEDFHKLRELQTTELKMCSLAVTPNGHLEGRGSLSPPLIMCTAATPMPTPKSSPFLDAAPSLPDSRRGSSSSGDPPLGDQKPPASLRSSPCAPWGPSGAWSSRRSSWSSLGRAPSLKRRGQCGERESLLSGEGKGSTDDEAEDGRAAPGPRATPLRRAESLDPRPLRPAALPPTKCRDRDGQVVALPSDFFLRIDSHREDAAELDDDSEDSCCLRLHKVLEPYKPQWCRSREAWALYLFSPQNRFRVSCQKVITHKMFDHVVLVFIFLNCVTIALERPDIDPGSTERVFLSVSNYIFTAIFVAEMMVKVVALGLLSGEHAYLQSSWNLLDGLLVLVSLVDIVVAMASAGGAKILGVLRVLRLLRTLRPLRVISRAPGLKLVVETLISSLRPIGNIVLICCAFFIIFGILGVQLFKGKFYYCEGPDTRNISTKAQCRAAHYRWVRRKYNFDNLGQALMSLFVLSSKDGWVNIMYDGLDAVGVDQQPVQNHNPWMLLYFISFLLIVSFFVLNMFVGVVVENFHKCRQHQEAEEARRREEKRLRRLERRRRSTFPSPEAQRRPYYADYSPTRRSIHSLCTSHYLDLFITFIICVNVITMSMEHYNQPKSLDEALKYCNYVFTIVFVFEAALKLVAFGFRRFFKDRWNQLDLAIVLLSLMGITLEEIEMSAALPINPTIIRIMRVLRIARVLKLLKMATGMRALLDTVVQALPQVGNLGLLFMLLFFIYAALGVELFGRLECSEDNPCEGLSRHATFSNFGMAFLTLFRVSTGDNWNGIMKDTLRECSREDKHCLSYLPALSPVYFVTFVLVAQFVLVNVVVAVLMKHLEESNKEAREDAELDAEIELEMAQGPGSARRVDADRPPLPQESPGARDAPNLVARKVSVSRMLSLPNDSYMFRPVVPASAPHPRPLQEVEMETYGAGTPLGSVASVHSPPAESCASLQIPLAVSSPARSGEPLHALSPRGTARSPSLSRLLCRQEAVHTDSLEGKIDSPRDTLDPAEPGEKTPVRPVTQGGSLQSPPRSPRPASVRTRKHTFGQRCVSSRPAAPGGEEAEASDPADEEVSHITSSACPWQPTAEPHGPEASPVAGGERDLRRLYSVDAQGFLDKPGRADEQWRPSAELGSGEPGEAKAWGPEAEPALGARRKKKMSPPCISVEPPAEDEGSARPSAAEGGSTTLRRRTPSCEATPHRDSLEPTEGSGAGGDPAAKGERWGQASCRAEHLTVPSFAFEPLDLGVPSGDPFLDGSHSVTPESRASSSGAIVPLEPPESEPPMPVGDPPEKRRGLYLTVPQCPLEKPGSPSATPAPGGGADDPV
Method in brief: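 Human embryonic kidney tsA-201 (293T) cells transiently transfected to express CaV3.2 T-type channels, then recorded by whole-cell patch clamp. Each test compound applied at 10 µM and block of T-type calcium current measured.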

[3] = DPPH radical scavenging assay; conditions: n = 3; for DPPH radical scavenging %: 12 h, dark
Method in brief: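 Test compound dissolved in 1:1 water:DMSO (v/v), then mixed with an equal volume of 0.6 mM DPPH in absolute ethanol, giving final 500, 250, 125, 100, 62.5 and 31.25 µg/mL. Kept 12 h at room temperature in complete darkness. Absorbance read at 517 nm. Inhibition % taken from control (A0) versus compound (A1) absorbance, IC50 then calculated. Mean ± SD, n = 3.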

A549 cells = assay: Combination studies with cisplatin; assay type: cell-based, human
[4] = Homo sapiens, A549, 72 h, read-out: A549 IC50, MTT, 72 h

SMILES | IC50 ([1]; Homo sapiens, WI-38, 72 h) [nM] | Wi-38 EC100 (effective safe concentration at 100% cell viability) ([1]; MTT, 72 h, Mean ± SD, n = 3) | IC50 (human NSCLC A549 cells; [4]) [nM] | inhibition at 10 µM [2] [%] | further results
[N-]=[N+]=NCC(=O)Nc1nc(-c2ccccc2)cs1 [Compound 3, 2-Azido-N-(4-phenylthiazol-2-yl)acetamide] | 1728 ± 3 | 429 nM and 429 ± 32 nM | 74.4 | – | fold more potent than cisplatin (human NSCLC A549 cells): ~8 fold; IC50 (human NSCLC A549 cells; read-out: A549 IC50, MTT, 72 h): 74 ± 4 nM
O=C(C=Cc1cn(CC(=O)Nc2nc(-c3ccccc3)cs2)nn1)C=Cc1cn(CC(=O)Nc2nc(-c3ccccc3)cs2)nn1 [Compound 8, 2,2’-[(3-Oxopenta-1,4-diene-1,5-diyl)bis(1H-1,2,3-triazole-4,1-diyl)]bis(N-(4-phenylthiazol-2-yl)acetamide)] | 108 ± 3 | 38 ± 2 nM | 116 ± 1 | – | –
COc1ccc(S(=O)(=O)N(CC(=O)NO)CC(C)C)cc1 [NNGH, reference compound] | – | – | – | – | MMP-9 % Inhibition (0.5 μM) (MMP-9; 0.5 μM, Mean ± SD, n = 2): 56.8 ± 0.8%; IC50 (MMP-9; read-out: MMP-9 IC50, Mean ± SD, n = 2): 350 ± 10 nM
O=Cc1cn(CC(=O)Nc2nc(-c3ccccc3)cs2)nn1 [Compound 5, 2–(4-Formyl-1H-1,2,3-triazol-1-yl)-N-(4-phenylthiazol-2-yl)acetamide] | 243 ± 14 | 78 ± 4 nM | 112 | 20 | –
O=C(Cn1cc(CO)nn1)Nc1nc(-c2ccccc2)cs1 [Compound 4, 2-[4-(Hydroxymethyl)-1H-1,2,3-triazol-1-yl]-N-(4-phenylthiazol-2-yl)acetamide] | 249 ± 2 | 58 ± 4 nM | 268 ± 2 | ~60 | –
O=C(Cn1cc(C=CC(=O)c2ccc(F)cc2)nn1)Nc1nc(-c2ccccc2)cs1 [Compound 6d, 2-{4-[3–(4-Fluorophenyl)-3-oxoprop-1-en-1-yl]-1H-1,2,3-triazol-1-yl}-N-(4-phenylthiazol-2-yl)acetamide] | 255 ± 3 | 138 ± 9 nM | 21 ± 1 | ~60 | fold more potent than cisplatin (human NSCLC A549 cells): 27 fold; DPPH radical scavenging % ([3]; 250 µg/mL): 70.9 ± 6.6%; DPPH radical scavenging % ([3]; 500 µg/mL): 85.4 ± 7.9%; DPPH radical scavenging IC50 ([3]; Mean ± SD): 146.9 ± 22.54 µg/mL; IC50 (MMP-9): 90 ± 10 nM; selectivity to MMP-9 over MMP-2 (SI) (MMP-9; MMP-9 over MMP-2, 0.5 μM): 2.4; inhibition at 0.5 µM (MMP-9; read-out: MMP-9 % Inhibition (0.5 μM)): 96.2 ± 0.6%; fold more active than NNGH (MMP-9 IC50) (MMP-9; relative to NNGH): ~4 fold; lowering of combination IC50 compared to cisplatin as single agent (A549 cells; 6d combined with cisplatin): > 72.3% and > 72.32%; dose reduction index (DRI) for cisplatin (A549 cells; 6d with cisplatin at IC50 doses): 6.89 folds; combination index (CI) (A549 cells; 6d with cisplatin, CI < 1 synergistic): 0.69 ± 0.05 and 0.69
N.N.[Cl][Pt][Cl] [Cisplatin, reference compound] | – | – | – | – | IC50 ([1]; MTT, 72 h, Mean ± SD, n = 3): 1330 ± 82 nM; IC50 (human NSCLC A549 cells; read-out: A549 IC50, MTT, 72 h): 586 ± 30 nM
Cc1ccc(C2=NNC(c3cn(CC(=O)Nc4nc(-c5ccccc5)cs4)nn3)C2)cc1 (stereo not shown) [Compound 7c, 2-{4-[3-(p-tolyl)-4,5-dihydro-1H-pyrazol-5-yl]-1H-1,2,3-triazol-1-yl}-N-(4-phenylthiazol-2-yl)acetamide] | 230 ± 5 | 51 ± 7 nM | 200 ± 6 | – | SI (ratio of IC50 for healthy and cancer cells) (human NSCLC A549 cells): 1.15
O=C(Cn1cc(C2CC(c3ccc(F)cc3)=NN2)nn1)Nc1nc(-c2ccccc2)cs1 (stereo not shown) [Compound 7d, 2-{4-[3–(4-Fluorophenyl)-4,5-dihydro-1H-pyrazol-5-yl]-1H-1,2,3-triazol-1-yl}-N-(4-phenylthiazol-2-yl)acetamide] | 1300 ± 31 | 108 ± 15 nM | 425 ± 17 | – | SI (ratio of IC50 for healthy and cancer cells) (human NSCLC A549 cells): 3.05
CC(=O)C=Cc1cn(CC(=O)Nc2nc(-c3ccccc3)cs2)nn1 [Compound 6a, 2-[4–(3-Oxobut-1-en-1-yl)-1H-1,2,3-triazol-1-yl]-N-(4-phenylthiazol-2-yl)acetamide] | 1920 ± 212 | 460 nM and 460 ± 110 nM | 82 ± 5 | – | –
